Read-outs that look alike come from different tables or passages of the source.
Experiments:
cerebral amyloidosis = assay: Immunohistochemistry of amyloid deposition; type: in vivo, mouse; details: 25 mg/kg/d, 3 mo
Procedure, shortened: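 Female PSAPP mice began treatment at 90 or 180 d of age with vehicle (PEG 400/water/Tween 20) or test compound 25 mg/kg/d by oral gavage for 3 mo. Cerebral amyloid deposition in cortex and hippocampus was assessed by immunohistochemistry with anti-Aβ mAb 3D6, alongside Iba1 staining for microgliosis.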

CYP450 1A2 = target: T1, CYP450 1A2 (Homo sapiens, UniProt P05177); assay: CYP450 inhibition, recombinant isoform; type: in vitro ADME
T1 sequence (P05177 1-516): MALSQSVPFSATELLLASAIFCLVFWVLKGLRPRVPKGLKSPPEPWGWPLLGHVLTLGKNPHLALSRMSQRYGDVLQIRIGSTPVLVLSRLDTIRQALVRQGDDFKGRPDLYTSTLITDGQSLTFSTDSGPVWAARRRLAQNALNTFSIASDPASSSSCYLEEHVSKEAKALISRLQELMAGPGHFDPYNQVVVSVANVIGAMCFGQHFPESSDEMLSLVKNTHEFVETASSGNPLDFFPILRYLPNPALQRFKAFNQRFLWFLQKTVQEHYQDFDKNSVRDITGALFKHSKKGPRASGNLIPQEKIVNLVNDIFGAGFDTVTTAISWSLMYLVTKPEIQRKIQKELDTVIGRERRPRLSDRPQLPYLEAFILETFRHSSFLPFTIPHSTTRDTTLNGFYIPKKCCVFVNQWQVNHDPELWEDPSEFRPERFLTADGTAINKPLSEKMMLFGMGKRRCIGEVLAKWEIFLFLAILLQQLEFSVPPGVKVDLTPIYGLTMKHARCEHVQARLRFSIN
Procedure, shortened: (§1)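 Recombinant human CYP450 isoforms were incubated with isoform-specific probe substrates; for CYP3A4 these were midazolam and testosterone. Inhibition was quantified by LC-MS/MS analysis of probe-substrate turnover.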

sodium channel (Site 2) = assay: CEREP off-target radioligand binding panel; details: 10 µM
Procedure, shortened: (§2)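 CEREP secondary-pharmacology panel of 55 receptors, transporters and ion channels. Test compound at 10 µM was assessed for inhibition of binding of a radiolabelled reference ligand specific to each target. Result is percent inhibition of ligand binding.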

[1] = test system: Aβ42, Aβ40, Aβ38 in plasma and brain extracts; assay: Chronic 3-mo efficacy in PSAPP transgenic mice; type: in vivo, mouse; details: 25 mg/kg/d po
Procedure, shortened: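 Female PSAPP (APPswe/PSEN1dE9) mice and wild-type C57BL/6J controls, 9–10 per group, housed at 22°C on a 12:12 h light cycle. Treatment began at 90 or 180 d of age: vehicle (80% PEG 400, 20% water, 0.1% Tween 20) or test compound 25 mg/kg/d by oral gavage for 3 mo. Brain Aβ peptides were then measured.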

κ opioid receptors = assay: CEREP off-target radioligand binding panel; details: 10 µM
Procedure, shortened: as §2

[2] = Single-dose i.v./po PK in male Sprague-Dawley rats; type: in vivo, rat
Procedure, shortened: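 Sprague-Dawley rats received a single i.v. dose of 1 mg/kg (n = 13) or an oral dose of 5 mg/kg (n = 3). Plasma was sampled at 5 min (i.v. only), 15 and 30 min, 1, 2, 4, 8 and 12 h, and 24 and 48 h (po only). Oral bioavailability came from i.v./po comparison; fabs came from kinetic analysis.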

adenosine A3 = adenosine A3 (Homo sapiens, UniProt P0DMS8); assay: CEREP off-target radioligand binding panel; details: read-out: inhibition of ligand binding
adenosine A3, sequence (P0DMS8 whole entry): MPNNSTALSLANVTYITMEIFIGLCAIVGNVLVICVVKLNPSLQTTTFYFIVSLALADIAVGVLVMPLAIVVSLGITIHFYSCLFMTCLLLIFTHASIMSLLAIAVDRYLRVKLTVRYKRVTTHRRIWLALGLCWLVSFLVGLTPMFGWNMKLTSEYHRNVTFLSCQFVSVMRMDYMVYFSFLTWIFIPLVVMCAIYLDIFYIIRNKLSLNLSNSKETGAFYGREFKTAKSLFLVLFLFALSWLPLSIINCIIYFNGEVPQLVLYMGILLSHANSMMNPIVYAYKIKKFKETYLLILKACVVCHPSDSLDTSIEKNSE
Procedure, shortened: as §2

[3] = test system: Aβ38, Aβ40, Aβ42 in plasma; assay: Acute single-dose escalation and time course efficacy in NHPs; type: in vivo, cynomolgus macaque
Procedure, shortened: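 Cynomolgus macaques, two male and two female. Escalation phase: single nasogastric doses of 0, 10, 30, 100 and 200 mg/kg, with blood taken 4 h post-dose. Repeat phase: 200 mg/kg for 2 d, then 100 mg/kg for 5 d, with blood on days 1 and 7 at predose and 1, 2, 4, 8 and 24 h. K3EDTA plasma was stored at ≤ −60°C. Aβ38/40/42 were measured by MSD multiplex assay.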

hERG channel = hERG channel (Homo sapiens, UniProt Q12809); assay: Patch-Xpress patch-clamp hERG assay in HEK-293 cells; type: cell-based
hERG channel, sequence (Q12809 whole entry): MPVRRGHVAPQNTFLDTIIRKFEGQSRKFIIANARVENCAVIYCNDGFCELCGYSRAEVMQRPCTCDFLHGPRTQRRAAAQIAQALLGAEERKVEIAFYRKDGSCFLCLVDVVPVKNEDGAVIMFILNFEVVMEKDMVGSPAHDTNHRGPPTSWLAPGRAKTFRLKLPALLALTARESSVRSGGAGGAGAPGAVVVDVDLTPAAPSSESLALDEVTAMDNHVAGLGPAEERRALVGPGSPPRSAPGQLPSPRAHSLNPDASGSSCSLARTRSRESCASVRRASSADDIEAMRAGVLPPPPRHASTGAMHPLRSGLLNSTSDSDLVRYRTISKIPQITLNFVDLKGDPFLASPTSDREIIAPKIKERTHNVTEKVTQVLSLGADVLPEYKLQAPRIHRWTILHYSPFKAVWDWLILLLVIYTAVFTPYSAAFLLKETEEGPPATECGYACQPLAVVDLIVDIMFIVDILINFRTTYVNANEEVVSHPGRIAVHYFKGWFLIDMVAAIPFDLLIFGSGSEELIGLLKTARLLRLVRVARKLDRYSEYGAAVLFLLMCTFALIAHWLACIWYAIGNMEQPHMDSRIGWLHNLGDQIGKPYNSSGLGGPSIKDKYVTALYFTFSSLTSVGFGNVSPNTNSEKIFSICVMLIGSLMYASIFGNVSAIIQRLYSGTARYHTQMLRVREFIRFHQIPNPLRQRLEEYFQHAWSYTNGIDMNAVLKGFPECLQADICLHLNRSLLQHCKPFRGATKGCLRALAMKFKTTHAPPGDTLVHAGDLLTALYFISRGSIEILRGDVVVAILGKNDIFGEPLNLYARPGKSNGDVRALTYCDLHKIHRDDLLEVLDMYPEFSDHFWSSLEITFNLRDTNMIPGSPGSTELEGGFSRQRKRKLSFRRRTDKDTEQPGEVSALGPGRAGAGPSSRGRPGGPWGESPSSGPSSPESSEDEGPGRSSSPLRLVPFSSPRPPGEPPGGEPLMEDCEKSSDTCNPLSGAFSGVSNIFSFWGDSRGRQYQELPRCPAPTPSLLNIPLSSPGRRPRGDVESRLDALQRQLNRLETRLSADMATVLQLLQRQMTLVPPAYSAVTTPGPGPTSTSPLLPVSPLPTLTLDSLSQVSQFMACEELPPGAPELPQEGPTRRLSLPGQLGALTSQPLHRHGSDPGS

[4] = test system: chloride channel (γ-aminobutyric acid–gated); assay: CEREP off-target radioligand binding panel; details: 10 µM
Procedure, shortened: as §2

[5] = test system: S. typhimurium bacterial strains TA98, TA100, TA1535, TA1537; assay: Non-GLP screening; type: cell-based, Salmonella typhimurium; details: 5–100 µM, with and without Aroclor-induced rat liver S9
Procedure, shortened: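 Non-GLP mini-Ames screen using S. typhimurium TA98, TA100, TA1535 and TA1537, with and without Aroclor-induced rat liver S9. Test article was applied at 5–100 µM. Read-out was bacterial growth from reversion of the histidine mutation.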

[6] = GLP 28-d repeat-dose toxicity and in vivo micronucleus study in rats; set-up: species or system rat
CYP450 2C9 = CYP450 2C9 (Homo sapiens, UniProt P11712); assay: CYP450 inhibition, recombinant isoform; type: in vitro ADME
CYP450 2C9, sequence (P11712 whole entry, canonical isoform): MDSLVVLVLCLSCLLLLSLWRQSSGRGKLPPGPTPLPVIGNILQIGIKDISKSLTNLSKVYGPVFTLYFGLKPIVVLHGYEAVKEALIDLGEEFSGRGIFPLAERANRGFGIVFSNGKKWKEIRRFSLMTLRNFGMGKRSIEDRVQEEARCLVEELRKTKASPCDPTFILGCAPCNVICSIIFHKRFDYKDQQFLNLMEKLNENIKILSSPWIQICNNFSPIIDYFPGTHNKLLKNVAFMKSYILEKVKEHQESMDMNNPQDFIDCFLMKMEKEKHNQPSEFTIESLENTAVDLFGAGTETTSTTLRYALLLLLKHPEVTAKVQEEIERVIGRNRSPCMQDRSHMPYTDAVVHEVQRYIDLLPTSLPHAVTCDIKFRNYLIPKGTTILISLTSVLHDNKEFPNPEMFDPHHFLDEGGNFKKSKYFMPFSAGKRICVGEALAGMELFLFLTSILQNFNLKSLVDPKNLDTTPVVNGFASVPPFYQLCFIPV

[7] = Single-dose i.v./po PK in male CD-1 mice; type: in vivo, mouse; details: for clearance: male, CD-1, mouse, plasma, iv, 1 mg/kg
Procedure, shortened: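 CD-1 mice received a single i.v. dose of 1 mg/kg (n = 12) or an oral gavage dose of 5 mg/kg (n = 12). Brains were collected at 1, 4, 8 and 12 h. Oral bioavailability came from i.v./po comparison; fabs came from kinetic analysis.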

CYP450 3A4 = CYP450 3A4 (Homo sapiens, UniProt P08684); assay: CYP450 inhibition, recombinant isoform; type: in vitro ADME
CYP450 3A4, sequence (P08684 whole entry, canonical isoform): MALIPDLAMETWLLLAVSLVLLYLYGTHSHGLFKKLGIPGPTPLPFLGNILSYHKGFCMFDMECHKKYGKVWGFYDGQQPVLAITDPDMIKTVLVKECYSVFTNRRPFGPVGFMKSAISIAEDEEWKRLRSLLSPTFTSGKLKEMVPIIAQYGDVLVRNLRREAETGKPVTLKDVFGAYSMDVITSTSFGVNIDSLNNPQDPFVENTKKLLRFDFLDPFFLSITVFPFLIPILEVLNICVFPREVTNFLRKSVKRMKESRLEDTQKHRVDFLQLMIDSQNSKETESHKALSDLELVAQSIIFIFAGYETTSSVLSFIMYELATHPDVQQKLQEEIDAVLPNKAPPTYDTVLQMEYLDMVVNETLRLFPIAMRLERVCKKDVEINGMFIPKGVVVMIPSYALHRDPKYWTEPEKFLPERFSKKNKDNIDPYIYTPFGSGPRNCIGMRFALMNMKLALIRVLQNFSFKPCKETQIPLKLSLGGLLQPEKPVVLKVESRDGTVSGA
Procedure, shortened: as §1

[8] = PSAPP mice treated from 3 mo of age (prophylactic)
[9] = PSAPP mice treated from 6 mo of age (disease-modifying)

For `COc1nc(-c2cc(C)c(N[C@@H](C)c3cc(F)cc(F)c3)nn2)ccc1-n1cnc(C)c1` [Compound 2, (S)-N-(1-(3,5-difluorophenyl)ethyl)-6-(6-methoxy-5-(4-methyl-1H-imidazol-1-yl)pyridin-2-yl)-4-methylpyridazin-3-amine], the “attenuation of cerebral amyloidosis (mAb 3D6), cortex and hippocampus” value (cerebral amyloidosis; 6-mo-old PSAPP mice (prophylactic group), P < 0.01) was “greater than twofold”, the “cerebral amyloidosis (mAb 3D6), cortex and hippocampus, vs vehicle” value (cerebral amyloidosis; 9-mo-old PSAPP mice (disease-modifying group), P < 0.03) was “statistically significant decrease” and the IC50 (CYP450 1A2) was 12 µM. The “inhibition of ligand binding” value (sodium channel (Site 2)) was “Greater than 50%”, the “reduction of brain Aβ42, detergent-insoluble (formic acid) extract” value [1, 8] was 54% and the “reduction of brain Aβ42, detergent-soluble (RIPA buffer) extract” value [1, 8] was 44%. For the same compound, the “reduction of brain Aβ42, detergent-insoluble (formic acid) extract” value [1, 9] was 39%, the “reduction of brain Aβ42, detergent-soluble (RIPA buffer) extract” value [1, 9] was 45% and the “inhibition of ligand binding” value (κ opioid receptors) was “Greater than 50%”. The “CL as percent of reported hepatic blood flow” value ([2]; hepatic blood flow 75 ml/min/kg) was less than 10%, the “fraction of dose absorbed from intestinal lumen (fabs)” value ([2]; kinetic analysis) was roughly 90% and the clearance ([2]; male, Sprague-Dawley, rat, plasma, iv, 1 mg/kg, CL) was 6 mL/min/kg. The inhibition at 10 µM (adenosine A3) was greater than 50%, the “effect on levels of Aβ38 in plasma” value [3] was “did not affect” and the “sustained lowering of plasma Aβ42 and Aβ40 peptides” value ([3]; 200 mg/kg, day 1 of repeat-dosing phase, for over 24 h) was roughly 70%. For the same compound, the IC50 (hERG channel) was 7.3 µM, the “safety margin between Aβ42 IC50 and hERG IC20” value (hERG channel) was greater than 100 fold and the IC20 (hERG channel; human, HEK-293 cells expressing hERG) was 1.3 µM. For the same compound, the “inhibition of ligand binding” value [4] was “Greater than 50%”, the Ames [5] was “Negative” and the “safety margin based on comparison of systemic exposures” value ([6]; AUC at rat NOAEL vs predicted human AUC at 100 mg) was “more than 130 fold”. For the same compound, the AUC ([6]; male, rat, in vivo, 60 mg/kg) was 586 µg·h/mL, the NOAEL at 28 d ([6]; rat, in vivo) was 60 mg/kg and the “GLP 28-d repeat-dose toxicity and in vivo micronucleus study” value ([6]; rats, data not shown) was “negative”. The IC50 (CYP450 2C9) was 4.4 µM, the clearance ([7]; CL, mice) was 8 mL/min/kg and the clearance ([7]; Cl, male CD-1 mice) was 8.05 mL/min/kg. The “CL as percent of reported hepatic blood flow” value ([7]; mice, hepatic blood flow 95 ml/min/kg) was less than 10%, the “fraction of dose absorbed from intestinal lumen (fabs)” value ([7]; mice, kinetic analysis) was roughly 90% and the IC50 (CYP450 3A4) was 9.4 µM. For the same compound, the IC50 (CYP450 3A4; CYP450 IC50 3A4 (m), probe substrate midazolam) was 42 µM.

— PMC7931646 (The Journal of Experimental Medicine, 2021)
